ChEMBL document CHEMBL3272090, “A new type of anticonvulsant: 1-aryl-3-oxotetrahydroisoquinolines” (J Med Chem, 1977)
Activity calls are given as the source filed them.

Columns and labels:
Mus musculus [1] = experiment: Anticonvulsant activity in mouse assessed as protection against pentylenetetrazole-induced convulsion at 300 mg/kg, po pretreated for 3 hrs; type: functional, organism-based; set-up: dose 300 mg/kg
In short: (§1)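 Peroral dosing in mice as Tween suspension, 3 h before pentylenetetrazole threshold test (Orloff method). Activity taken as a rise in threshold PTZ dose of at least 50% versus saline-pretreated controls.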

Mus musculus [2] = experiment: Neurotoxicity in po dosed mouse by rotarod test; type: toxicity, organism-based; conditions: in vivo
In short: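 Mice dosed perorally with Tween suspension 3 h before rotarod testing for neurotoxicity. Median effective dose with 95% confidence limits by Litchfield–Wilcoxon method.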

Mus musculus [3] = experiment: Anticonvulsant activity in po dosed mouse assessed as protection against maximal electroshock-induced seizures pretreated for 3 hrs; type: functional
In short: (§2)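 Mice given compound perorally as a Tween suspension 3 h before maximal electroshock seizure testing (Swinyard method). Median effective dose with 95% confidence limits by Litchfield–Wilcoxon; doses up to 300 mg/kg examined.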

[4] = Acute toxicity in po dosed mouse assessed as mortality after 24 hrs; type: organism-based; conditions: in vivo
[5] = Protective index, ratio of ED50 for neurotoxicity in po dosed mouse by rotarod test to ED50 for anticonvulsant activity in po dosed mouse assessed as protection against maximal electroshock-induced seizures; type: toxicity, organism-based; conditions: in vivo, read-out: Ratio ED50
In short: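 Index calculated as rotarod ED50 divided by MES ED50, both from mice dosed perorally in Tween suspension 3 h before testing.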

Mus musculus [6] = experiment: Anticonvulsant activity in po dosed mouse assessed as protection against pentylenetetrazole-induced convulsion pretreated for 3 hrs; type: functional; in short: as §1
Mus musculus [7] = experiment: Anticonvulsant activity in mouse assessed as protection against maximal electroshock-induced seizures at 300 mg/kg, po pretreated for 3 hrs; type: functional, organism-based; set-up: dose 300 mg/kg; in short: as §2

| SMILES | Activity (Mus musculus [1]) | ED50 (Mus musculus [2]) | ED50 (Mus musculus [3]) | LD50 at 24 h [4] | selectivity ratio [5] | ED50 (Mus musculus [6]) | Activity (Mus musculus [7]) |
| --- | --- | --- | --- | --- | --- | --- | --- |
| CCN(CC)CC(=O)Nc1ccc(C2NC(=O)C(C)(C)c3ccccc32)cc1 (configuration not stated) | inactive | 1300 mg/kg | 90 mg/kg | 1600 mg/kg | 15 | – | – |
| O=C1Cc2ccccc2C(c2ccccc2)N1 (configuration not stated) | inactive | 730 mg/kg | 105 mg/kg | 1060 mg/kg | 7 | – | – |
| CC(C)NCC(=O)Nc1ccc(C2NC(=O)Cc3ccccc32)cc1 (configuration not stated) | – | 270 mg/kg | – | > 1000 mg/kg | 26 | – | – |
| CCCNCC(=O)Nc1ccccc1C1NC(=O)Cc2ccccc21 (configuration not stated) | – | > 2000 mg/kg | 180 mg/kg | > 2000 mg/kg | > 11 | 300 mg/kg | – |
| O=C(CN1CCOCC1)Nc1ccc(C2NC(=O)Cc3ccccc32)cc1 (configuration not stated) | inactive | > 1600 mg/kg | 55 mg/kg | > 1600 mg/kg | > 29 | – | – |
| CC1(C)C(=O)NC(c2ccc(N)cc2)c2ccccc21 (configuration not stated) | – | 240 mg/kg | 20 mg/kg | > 1600 mg/kg | 12 | 100 mg/kg | – |
| CC1C(=O)NC(c2ccc(N)cc2)c2ccccc21 (configuration not stated) | – | 250 mg/kg | 26 mg/kg | > 2000 mg/kg | 10 | 100 mg/kg | – |
| Cc1ccc2c(c1)C(c1ccc(N)cc1)NC(=O)C2(C)C (configuration not stated) | – | 1030 mg/kg | 70 mg/kg | > 1600 mg/kg | 15 | 300 mg/kg | – |
| O=C1NC(=O)C(c2ccccc2)(c2ccccc2)N1 [PHENYTOIN] | – | 79.5 mg/kg | 5.2 mg/kg | > 1000 mg/kg | 15 | 26 mg/kg | – |
| CCNCC(=O)Nc1ccc(C2NC(=O)Cc3ccccc32)cc1 (configuration not stated) | – | 520 mg/kg | – | > 1600 mg/kg | 51 | – | – |
| CC(C)C1C(=O)NC(c2ccc(NC(=O)CCCN3CCCC3)cc2)c2ccccc21 (configuration not stated) | inactive | 86 mg/kg | – | > 1000 mg/kg | – | – | inactive |
| CCCNCC(=O)Nc1ccc(C2NC(=O)C(C(C)C)c3ccccc32)cc1 (configuration not stated) | inactive | 50 mg/kg | 19.6 mg/kg | 600 mg/kg | 2.5 | – | – |
| CCCCN(CCCC)CC(=O)Nc1ccc(C2NC(=O)C(C)(C)c3ccccc32)cc1 (configuration not stated) | inactive | 600 mg/kg | 62 mg/kg | > 2000 mg/kg | 10 | – | – |
| Nc1ccccc1C1NC(=O)Cc2ccccc21 (configuration not stated) | inactive | 940 mg/kg | 140 mg/kg | > 2000 mg/kg | 7 | – | – |
| O=C(CCCN1CCCC1)Nc1ccc(C2NC(=O)Cc3ccccc32)cc1 (configuration not stated) | inactive | > 2000 mg/kg | 215 mg/kg | > 2000 mg/kg | > 9 | – | – |
| CCCCNCC(=O)Nc1ccc(C2NC(=O)C(C)(C)c3ccccc32)cc1 (configuration not stated) | inactive | 335 mg/kg | 23.5 mg/kg | > 2000 mg/kg | 14 | – | – |

| SMILES | Activity (Mus musculus [1]) | ED50 (Mus musculus [2]) | ED50 (Mus musculus [3]) | LD50 at 24 h [4] | selectivity ratio [5] | ED50 (Mus musculus [6]) | Activity (Mus musculus [7]) |
| --- | --- | --- | --- | --- | --- | --- | --- |
| CNCC(=O)Nc1ccc(C2NC(=O)Cc3ccccc32)cc1 (configuration not stated) | – | 270 mg/kg | – | 600 mg/kg | 12 | – | – |
| CC(C)C1C(=O)NC(c2ccc(N)cc2)c2ccccc21 (configuration not stated) | – | 358 mg/kg | 20 mg/kg | > 1600 mg/kg | 18 | 20 mg/kg | – |
| CCCNCC(=O)Nc1ccc(C2NC(=O)C(C)(C)c3ccccc32)cc1 (configuration not stated) | – | 435 mg/kg | – | > 1600 mg/kg | 14 | – | – |
| CC1(C)C(=O)NC(c2ccc(NC(=O)CN3CCCCC3)cc2)c2ccccc21 (configuration not stated) | inactive | > 2000 mg/kg | 62 mg/kg | > 2000 mg/kg | > 36 | – | – |
| O=C(CN1CCCCC1)Nc1ccc(C2NC(=O)Cc3ccccc32)cc1 (configuration not stated) | – | > 2000 mg/kg | – | > 2000 mg/kg | – | 300 mg/kg | inactive |
| Cl.Nc1ccc(C2NC(=O)Cc3ccccc32)cc1 (configuration not stated) | – | 95 mg/kg | 19 mg/kg | 795 mg/kg | 5 | 50 mg/kg | – |
| CC1(C)C(=O)NC(c2ccccc2N)c2ccccc21 (configuration not stated) | – | > 1000 mg/kg | 110 mg/kg | > 1000 mg/kg | > 9 | – | – |
| CC1(C)C(=O)NC(c2ccc(NC(=O)CN3CCOCC3)cc2)c2ccccc21 (configuration not stated) | – | > 1600 mg/kg | 78 mg/kg | 2000 mg/kg | > 20 | 300 mg/kg | – |
| O=C1Cc2ccccc2C(c2ccc(NC(=O)NCc3ccccc3)cc2)N1 (configuration not stated) | inactive | > 2000 mg/kg | 275 mg/kg | > 2000 mg/kg | > 7 | – | – |
| CCCNCC(=O)Nc1ccc(C2NC(=O)Cc3ccccc32)cc1 (configuration not stated) | – | 490 mg/kg | 20.6 mg/kg | 2000 mg/kg | 24 | – | – |
| Nc1ccc(Cl)c(C2NC(=O)Cc3ccccc32)c1Cl (configuration not stated) | inactive | > 1000 mg/kg | – | > 1000 mg/kg | – | – | inactive |
| CCCNCC(=O)Nc1ccc(C2NC(=O)C(C)c3ccccc32)cc1 (configuration not stated) | – | 340 mg/kg | – | > 1600 mg/kg | 15 | 100 mg/kg | – |
| CC(C)NCC(=O)Nc1ccc(C2NC(=O)C(C)(C)c3ccccc32)cc1 (configuration not stated) | – | 1600 mg/kg | – | > 2000 mg/kg | 59 | 100 mg/kg | – |
| CNCC(=O)Nc1ccc(C2NC(=O)C(C)(C)c3ccccc32)cc1 (configuration not stated) | inactive | 600 mg/kg | – | > 2000 mg/kg | 24 | – | – |
| CCNCC(=O)Nc1ccc(C2NC(=O)C(C)(C)c3ccccc32)cc1 (configuration not stated) | – | 760 mg/kg | – | > 2000 mg/kg | – | – | inactive |
| CC1(C)C(=O)NC(c2ccc(NC(=O)CN)cc2)c2ccccc21 (configuration not stated) | inactive | 420 mg/kg | 32.5 mg/kg | > 1000 mg/kg | 13 | – | – |
